Experimental data from ChEMBL document CHEMBL1130045, “7-Spiroindanyl derivatives of naltrexone and oxymorphone as selective ligands for delta opioid receptors” (J Med Chem, 1997).

What was measured:
[1] = biological target: Opioid receptors; mu & delta (Homo sapiens) (UniProt P41143+P35372); assay: Antagonist selectivity ratio measured as delta IC50 to that of mu receptor IC50 values.; assay type: functional
Summary of the method: (§1)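 Derived from the tissue antagonism data. The δ IC50 ratio (DADLE, mouse vas deferens) is divided by the μ (morphine) or κ (ethylketazocine) IC50 ratio from guinea pig ileum, each ratio measured at 100 nM antagonist. An IC50 ratio below unity is set to a minimum of 1 in the calculation.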

[2] = biological target: Mu-type opioid receptor (Cavia porcellus) (UniProt P97266); assay: Antagonist activity against electrically stimulated guinea pig ileum using morphine (M) as mu opioid receptor agonist; assay type: functional, tissue-based
Summary of the method: (§2)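 Electrically stimulated guinea pig ileum (morphine, μ; ethylketazocine, κ) or mouse vas deferens (DADLE, δ). The test ligand is incubated with the tissue for 15 min, then the agonist curve is run with 100 nM antagonist present. Read-out is the IC50 ratio: agonist IC50 with antagonist divided by the control IC50 in the same preparation. Three or more replicates.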

[3] = biological target: T1, Delta-type opioid receptor (Mus musculus, UniProt P32300); assay: The compound tested for […] against [3H]- NT1 (Opioid receptor delta 1) opioid receptor
Summary of the method: (§3)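 Competition binding in ICR mouse brain membranes, using a modified Werling procedure. Radioligands are [3H]naltrindole for δ, [3H]DAMGO for μ and [3H]U69593 for κ. Ki values are derived from the competition curves.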

Cavia porcellus [4] = organism: Cavia porcellus; assay: Compound was tested for agonistic activity on the electrically stimulated guinea pig ileum (GPI) at 1 uM; assay type: functional
[5] = biological target: Mu-type opioid receptor (Mus musculus) (UniProt P42866); assay: Compound was tested for its ability to antagonize the antinociceptive effect of morphine (mu opioid receptor agonist) in mice; assay type: functional
Summary of the method: (§4)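 Tail-flick antinociception in ICR mice. Antagonist is given icv at 5 or 10 nmol, timed so its 20 min peak effect falls at the centre of the observation period. Agonists are DPDPE and DSLET icv, and morphine sc. Read-out is the agonist ED50 with antagonist divided by the control ED50, with 95% confidence limits.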

[6] = biological target: Kappa-type opioid receptor (Mus musculus) (UniProt P33534); assay: Compound was tested for its ability to antagonize the antinociceptive effect of U-69,594 (kappa opioid receptor agonist) in mice; assay type: functional
[7] = biological target: Opioid receptors; mu & kappa (Homo sapiens) (UniProt P41145+P35372); assay: Antagonist selectivity ratio measured as delta IC50 to that of mu kappa IC50 values.; assay type: functional; summary of the method: as §1
[8] = biological target: Delta-type opioid receptor (Mus musculus) (UniProt P32300); assay: Compound was tested for its ability to antagonize the antinociceptive effect of DSLET (delta-2 opioid receptor agonist) in mice; assay type: functional; summary of the method: as §4
Mus musculus [9] = organism: Mus musculus; assay: Compound was tested for agonistic activity on the electrically stimulated mouse vas deferens (MVD) at 1 uM; assay type: functional
[10] = biological target: Delta-type opioid receptor (Mus musculus) (UniProt P32300); assay: Compound was tested for its ability to antagonize the antinociceptive effect of DPDPE (delta-1 opioid receptor agonist) in mice; assay type: functional; summary of the method: as §4
[11] = biological target: Kappa-type opioid receptor (Cavia porcellus) (UniProt P41144); assay: Antagonist activity against electrically stimulated guinea pig ileum using ethylketazocine (EK) as kappa opioid receptor agonist; assay type: functional, tissue-based; summary of the method: as §2
Mu-type opioid receptor [12] = biological target: Mu-type opioid receptor (Mus musculus, UniProt P42866); assay: […]; assay type: functional; summary of the method: as §3
[13] = biological target: Kappa-type opioid receptor (Mus musculus, UniProt P33534); assay: […]; assay type: functional; summary of the method: as §3
Mus musculus [14] = organism: Mus musculus; assay: Compound was tested for the antagonist activity on the electrically stimulated mouse vas deferens using DADLE as delta opioid receptor agonist; assay type: functional; summary of the method: as §2
Cavia porcellus [15] = organism: Cavia porcellus; assay: Compound was tested for agonistic activity on the electrically stimulated guinea pig ileum (GPI); assay type: functional, organism-based
[16] = biological target: T1, Delta-type opioid receptor; assay: […]; assay type: functional; summary of the method: as §3
Mus musculus [17] = organism: Mus musculus; assay: Compound was tested for agonistic activity on the electrically stimulated mouse vas deferens (MVD); assay type: functional, organism-based
Mu-type opioid receptor [18] = biological target: Mu-type opioid receptor (Homo sapiens, UniProt P35372); assay: […]; assay type: functional
[19] = biological target: Kappa-type opioid receptor (Homo sapiens, UniProt P41145); assay: […]; assay type: functional
[20] = biological target: Delta-type opioid receptor (Homo sapiens, UniProt P41143); assay: […]; assay type: functional
Delta-type opioid receptor (Homo sapiens, UniProt P41143), sequence (P41143 whole entry): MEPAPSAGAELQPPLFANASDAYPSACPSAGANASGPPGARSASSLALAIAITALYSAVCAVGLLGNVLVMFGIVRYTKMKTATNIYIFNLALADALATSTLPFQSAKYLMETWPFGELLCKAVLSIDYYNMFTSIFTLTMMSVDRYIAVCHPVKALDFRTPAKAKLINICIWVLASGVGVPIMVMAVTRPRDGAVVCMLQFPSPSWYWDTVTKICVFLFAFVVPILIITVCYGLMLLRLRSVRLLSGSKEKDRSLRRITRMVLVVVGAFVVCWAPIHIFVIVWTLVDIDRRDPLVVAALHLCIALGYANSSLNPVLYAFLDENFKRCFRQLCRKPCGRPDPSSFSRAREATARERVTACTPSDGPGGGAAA

Kappa-type opioid receptor (Mus musculus, UniProt P33534), sequence (P33534 whole entry): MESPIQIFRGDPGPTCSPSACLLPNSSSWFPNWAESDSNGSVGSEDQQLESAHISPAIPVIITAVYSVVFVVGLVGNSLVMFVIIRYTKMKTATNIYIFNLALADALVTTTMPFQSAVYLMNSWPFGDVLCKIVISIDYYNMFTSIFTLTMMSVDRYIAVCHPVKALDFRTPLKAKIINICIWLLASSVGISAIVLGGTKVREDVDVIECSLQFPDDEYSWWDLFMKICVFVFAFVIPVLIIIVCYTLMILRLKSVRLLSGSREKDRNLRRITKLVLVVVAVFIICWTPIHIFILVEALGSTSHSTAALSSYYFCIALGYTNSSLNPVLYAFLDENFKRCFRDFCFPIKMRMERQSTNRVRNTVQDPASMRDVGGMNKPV
Kappa-type opioid receptor (Mus musculus), sequence (P33534 whole entry): as above
Kappa-type opioid receptor (Cavia porcellus), sequence (P41144 whole entry): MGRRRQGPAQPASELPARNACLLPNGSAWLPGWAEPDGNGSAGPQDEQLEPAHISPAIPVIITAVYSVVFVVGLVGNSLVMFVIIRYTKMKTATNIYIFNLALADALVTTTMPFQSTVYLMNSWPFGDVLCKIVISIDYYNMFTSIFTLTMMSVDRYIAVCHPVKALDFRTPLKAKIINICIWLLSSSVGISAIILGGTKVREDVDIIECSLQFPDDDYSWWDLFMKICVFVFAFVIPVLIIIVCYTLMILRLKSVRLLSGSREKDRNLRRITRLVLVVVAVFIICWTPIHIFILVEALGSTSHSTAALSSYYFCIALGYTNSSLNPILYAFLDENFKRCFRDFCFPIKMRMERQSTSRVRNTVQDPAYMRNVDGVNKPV
T1 sequence (P32300 whole entry): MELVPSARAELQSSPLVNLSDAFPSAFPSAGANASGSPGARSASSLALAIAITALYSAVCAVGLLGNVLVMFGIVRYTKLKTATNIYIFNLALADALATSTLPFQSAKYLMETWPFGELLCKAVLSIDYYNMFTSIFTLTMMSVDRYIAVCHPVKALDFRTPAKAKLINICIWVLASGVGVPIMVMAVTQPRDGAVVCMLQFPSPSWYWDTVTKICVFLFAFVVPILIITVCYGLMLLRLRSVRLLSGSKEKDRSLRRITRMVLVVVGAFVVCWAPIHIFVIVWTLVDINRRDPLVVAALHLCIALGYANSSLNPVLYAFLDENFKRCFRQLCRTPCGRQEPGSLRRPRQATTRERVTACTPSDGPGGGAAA
Delta-type opioid receptor (Mus musculus), sequence (P32300 whole entry): as above
Mu-type opioid receptor (Mus musculus), sequence (P42866 whole entry): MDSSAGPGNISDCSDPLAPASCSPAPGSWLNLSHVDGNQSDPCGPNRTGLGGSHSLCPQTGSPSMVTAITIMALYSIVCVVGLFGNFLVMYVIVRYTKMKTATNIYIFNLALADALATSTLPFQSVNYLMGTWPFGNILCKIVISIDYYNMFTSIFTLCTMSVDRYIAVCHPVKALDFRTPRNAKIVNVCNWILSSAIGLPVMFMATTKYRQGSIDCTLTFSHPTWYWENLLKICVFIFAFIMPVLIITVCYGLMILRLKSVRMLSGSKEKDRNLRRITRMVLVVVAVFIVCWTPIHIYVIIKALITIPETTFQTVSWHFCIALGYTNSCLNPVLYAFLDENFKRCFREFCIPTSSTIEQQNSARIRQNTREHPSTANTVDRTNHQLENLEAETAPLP
Mu-type opioid receptor (Mus musculus, UniProt P42866), sequence (P42866 whole entry): as above
Opioid receptors; mu & kappa (Homo sapiens), sequence (P35372 whole entry, looked up): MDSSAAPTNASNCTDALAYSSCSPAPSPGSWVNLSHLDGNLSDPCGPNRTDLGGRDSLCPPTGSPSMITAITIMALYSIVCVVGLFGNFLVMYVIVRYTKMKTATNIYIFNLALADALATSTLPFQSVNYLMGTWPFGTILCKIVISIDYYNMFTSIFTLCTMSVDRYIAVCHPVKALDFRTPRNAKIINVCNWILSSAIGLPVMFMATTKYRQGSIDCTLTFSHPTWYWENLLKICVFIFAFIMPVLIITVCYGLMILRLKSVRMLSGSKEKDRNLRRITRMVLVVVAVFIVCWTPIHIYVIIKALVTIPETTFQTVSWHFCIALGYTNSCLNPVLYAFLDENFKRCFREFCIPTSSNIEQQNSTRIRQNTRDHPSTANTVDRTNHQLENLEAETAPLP
Opioid receptors; mu & kappa (Homo sapiens), sequence (P41145 whole entry, looked up): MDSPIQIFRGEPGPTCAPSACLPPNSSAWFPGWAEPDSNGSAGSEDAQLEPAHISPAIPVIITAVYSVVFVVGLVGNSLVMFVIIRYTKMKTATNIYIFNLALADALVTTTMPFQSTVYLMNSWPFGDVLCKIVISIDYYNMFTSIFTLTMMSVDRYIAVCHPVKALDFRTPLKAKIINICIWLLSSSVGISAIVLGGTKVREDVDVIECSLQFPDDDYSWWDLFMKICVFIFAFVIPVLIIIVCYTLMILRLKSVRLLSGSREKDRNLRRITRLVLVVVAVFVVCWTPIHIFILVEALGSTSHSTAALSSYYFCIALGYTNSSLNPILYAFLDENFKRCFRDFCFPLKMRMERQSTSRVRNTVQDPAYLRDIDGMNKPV
Opioid receptors; mu & delta (Homo sapiens), sequence (P35372 whole entry, looked up): as the sequence (P35372 whole entry, looked up) above
Opioid receptors; mu & delta (Homo sapiens), sequence (P41143 whole entry, looked up): as the sequence (P41143 whole entry) above
Mu-type opioid receptor (Cavia porcellus), sequence (P97266 whole entry): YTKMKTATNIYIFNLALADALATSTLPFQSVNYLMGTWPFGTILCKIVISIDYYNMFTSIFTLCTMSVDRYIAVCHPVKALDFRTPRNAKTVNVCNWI
Kappa-type opioid receptor (Homo sapiens, UniProt P41145), sequence (P41145 whole entry): as the sequence (P41145 whole entry, looked up) above
Mu-type opioid receptor (Homo sapiens, UniProt P35372), sequence (P35372 whole entry): as the sequence (P35372 whole entry, looked up) above

Compound	IC50 ratio [1]	IC50 ratio [2]	Ki [3]	Max response (Cavia porcellus [4])	ED50 ratio [5]	ED50 ratio [6]	IC50 ratio [7]	ED50 ratio [8]	Max response (Mus musculus [9])	ED50 ratio [10]	IC50 ratio [11]	Ki (Mu-type opioid receptor [12])	Ki [13]	IC50 ratio (Mus musculus [14])	IC50 (Cavia porcellus [15])	Ki [16]	IC50 (Mus musculus [17])	Ki (Mu-type opioid receptor [18])	Ki [19]	Ki [20]
CN1CCC23c4c5ccc(O)c4OC2C(=O)C2(Cc4cc6ccccc6cc4C2)C[C@@]3(O)C1C5 (stereo not given in full)	1	0.58	31.6 nM	13.4%	2	3	1	0.9	57%	1.5	1.2	125 nM	> 3 µM	1.1	–	–	–	–	–	–
COc1cccc2c1CC1(C2)C[C@@]2(O)C3Cc4ccc(O)c5c4C2(CCN3C)C(O5)C1=O (stereo not given in full)	–	–	–	–	–	–	–	–	–	–	–	9.24 nM	> 3 µM	–	148 nM	5.49 nM	27 nM	–	–	–
O=C1C2Oc3c(O)ccc4c3C23CCN(CC2CC2)C(C4)[C@]3(O)CC12Cc1ccc3ccccc3c1C2 (stereo not given in full)	25	1	–	13.9%	–	–	14.7	–	14%	–	1.7	–	–	25	–	–	–	–	–	–
COc1cccc2c1CC1(C2)C[C@@]2(O)C3Cc4ccc(O)c5c4C2(CCN3CC2CC2)C(O5)C1=O (stereo not given in full)	13.7	6.2	–	-4.5%	2.5	3.4	35	4.3	-18%	5.6	2.4	0.44 nM	> 3 µM	85	–	0.028 nM	–	–	–	–
O=C1C2Oc3c(O)ccc4c3C23CCN(CC2CC2)C(C4)[C@]3(O)CC12Cc1cc3ccccc3cc1C2 (stereo not given in full)	14.1	3.4	–	52%	0.8	0.8	48	1.5	4.9%	4.4	0.24	7.81 nM	1.03 µM	48	–	Non-competitive inhibition	–	–	–	–
COc1ccc2c(c1)CC1(C2)C[C@@]2(O)C3Cc4ccc(O)c5c4C2(CCN3CC2CC2)C(O5)C1=O (stereo not given in full)	1.7	6.9	–	-52%	–	–	4.2	–	0.6%	–	2.8	–	–	11.8	–	–	–	–	–	–
O=C1[C@@H]2Oc3c(O)ccc4c3[C@@]23CCN(CC2CC2)[C@H](C4)[C@]3(O)CC12Cc1ccccc1C2	–	–	–	16%	–	–	–	–	-8%	–	–	–	–	130	–	–	–	1.53 nM	> 3 µM	0.25 nM
O=C1C2Oc3c(O)ccc4c3C23CCN(CC2CC2)C(C4)[C@]3(O)CC12Cc1cccc3cccc(c13)C2 (stereo not given in full)	12.6	0.93	–	11.2%	–	–	12.6	–	17.6%	–	0.78	–	–	12.6	–	–	–	–	–	–
CN1CC[C@]23c4c5ccc(O)c4O[C@H]2C(=O)C2(Cc4ccccc4C2)C[C@@]3(O)[C@H]1C5 [SPIROINDANYLOXYMORPHONE]	–	1.2	–	55%	–	–	–	–	–	–	0.99	–	–	–	–	–	23 nM	14.3 nM	> 3 µM	2.75 nM
O=C1/C(=C/c2ccccc2)C[C@@]2(O)[C@H]3Cc4ccc(O)c5c4[C@@]2(CCN3CC2CC2)[C@H]1O5	–	–	–	–	0.8	1.2	–	0.91	–	7.2	–	–	–	–	–	–	–	–	–	–
